Paper PMC7195875 (Science signaling, 2018)

Legend:
[1] = target: TIRAP-GyrB (UniProt P0AES6+Q99JY1); assay: NF-κB luciferase reporter, TIRAP-GyrB HEK293T cells, coumermycin-induced; type: cell-based, human
Outline: (§1)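 HEK293T NF-κB luciferase reporter clones carried three NF-κB sites and GyrB fusions introduced by viral transduction with antibiotic selection. Cells received 100 nM coumermycin A1 plus test compound at 10 concentrations (56 μM–2.8 nM) in triplicate, 0.24% final DMSO. After 24 h, AlamarBlue (1 h, 37 °C) measured viability, then SteadyLite luminescence. Values were normalised to coumermycin alone (0%) and coumermycin + 30 μM PS-1145 (100%).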

[2] = system: TLR9; assay: CpG-DNA-induced TNFα release from primary macrophages; type: cell-based, mouse; conditions: six hours
Outline: (§2)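 Macrophages came from bone marrow of female C57BL/6 mice, grown 6 d in DMEM with 10% FCS and 30% L-cell-conditioned medium. Cells were stimulated with the respective agonist for 6 h alongside graded test compound concentrations. TNFα in supernatants was measured by ELISA. Means ± SD of 3 independent experiments.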

[3] = system: TLR9; assay: Western blot of IκBα degradation and MAPK phosphorylation after CpG-DNA; type: cell-based, mouse
Outline: (§3)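 Bone-marrow macrophages (6 d culture in L-cell-conditioned medium) were stimulated with the respective agonist with or without test compound. Lysates were immunoblotted for the indicated signaling proteins, with total p38 as loading control. Blots are representative of 3 independent experiments.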

[4] = system: TLR7; assay: Western blot of NF-κB- and MAPK-pathway activation after R848; type: cell-based, mouse
Outline: as §3

[5] = target: MyD88-GyrB (UniProt P0AES6+Q99836); assay: NF-κB luciferase reporter, MyD88-GyrB HEK293T cells, coumermycin-induced; type: cell-based, human
Outline: as §1

[6] = system: RAW264.7 cells; assay: Toxicity; type: cell-based, mouse; conditions: read-out: TLR9 Toxicity EC50, Table 1
[7] = system: TLR7; assay: R848-induced TNFα release from primary macrophages; type: cell-based, mouse; conditions: six hours
Outline: as §2

[8] = system: Dectin-1; assay: Curdlan-induced TNFα release from primary macrophages; type: cell-based, mouse; conditions: six hours
Outline: as §2

[9] = target: TIR-domain of MyD88 / full length MyD88 (Homo sapiens, UniProt Q99836); assay: Co-IP of MyD88 TIR-domain with full-length MyD88 in HEK293T cells; type: cell-based
Outline: (§4)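 HEK293T cells were transfected by Lipofectamine with epitope-tagged MyD88: FLAG full-length plus HA-TIR domain or DD domain. Test compound or DMSO was added 7 h post-transfection, and cells were lysed at 20 h for 20 min at 4 °C in HEPES pH 7.5 buffer with 0.5% NP-40. Cleared lysates underwent FLAG M2 resin IP for 1 h at 4 °C, then immunoblotting with densitometry. Blots represent 4 independent experiments.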

[10] = target: T1, full length human estrogen receptor α (Homo sapiens, UniProt P03372); assay: Competitive radiometric estrogen receptor binding assay, ERα; conditions: relative binding affinity, estradiol = 100
T1 sequence (P03372 1-595): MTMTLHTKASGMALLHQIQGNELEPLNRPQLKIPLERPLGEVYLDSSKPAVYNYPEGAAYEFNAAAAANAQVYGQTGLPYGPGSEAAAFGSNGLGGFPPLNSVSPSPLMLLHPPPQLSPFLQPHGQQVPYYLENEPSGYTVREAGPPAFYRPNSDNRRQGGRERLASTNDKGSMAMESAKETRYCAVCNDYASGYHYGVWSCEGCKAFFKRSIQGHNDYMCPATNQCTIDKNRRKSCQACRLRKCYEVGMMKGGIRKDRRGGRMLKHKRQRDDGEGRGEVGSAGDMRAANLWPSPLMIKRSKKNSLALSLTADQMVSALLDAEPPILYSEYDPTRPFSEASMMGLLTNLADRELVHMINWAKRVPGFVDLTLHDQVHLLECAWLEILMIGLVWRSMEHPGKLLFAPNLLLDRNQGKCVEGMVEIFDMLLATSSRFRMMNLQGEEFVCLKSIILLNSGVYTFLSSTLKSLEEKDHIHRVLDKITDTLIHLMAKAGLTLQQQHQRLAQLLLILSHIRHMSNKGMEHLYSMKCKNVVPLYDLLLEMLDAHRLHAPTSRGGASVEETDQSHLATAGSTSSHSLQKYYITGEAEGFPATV

[11] = target: DD-domain of MyD88 / full length MyD88 (Homo sapiens, UniProt Q99836); assay: Co-IP of MyD88 DD-domain with full-length MyD88 in HEK293T cells; type: cell-based
Outline: as §4

[12] = system: TLR4; assay: LPS-induced TNFα release from primary macrophages; type: cell-based, mouse; conditions: six hours
Outline: as §2

[13] = system: Dectin-1; assay: Western blot of signaling after Curdlan; type: cell-based, mouse
Outline: as §3

[14] = system: TLR2; assay: Pam3Cys-induced TNFα release from primary macrophages; type: cell-based, mouse; conditions: six hours
Outline: as §2

[15] = target: full length human estrogen receptor β (Homo sapiens, UniProt Q92731); assay: Competitive radiometric estrogen receptor binding assay, ERβ; conditions: relative binding affinity, estradiol = 100
Sequence of full length human estrogen receptor β (Q92731 whole entry): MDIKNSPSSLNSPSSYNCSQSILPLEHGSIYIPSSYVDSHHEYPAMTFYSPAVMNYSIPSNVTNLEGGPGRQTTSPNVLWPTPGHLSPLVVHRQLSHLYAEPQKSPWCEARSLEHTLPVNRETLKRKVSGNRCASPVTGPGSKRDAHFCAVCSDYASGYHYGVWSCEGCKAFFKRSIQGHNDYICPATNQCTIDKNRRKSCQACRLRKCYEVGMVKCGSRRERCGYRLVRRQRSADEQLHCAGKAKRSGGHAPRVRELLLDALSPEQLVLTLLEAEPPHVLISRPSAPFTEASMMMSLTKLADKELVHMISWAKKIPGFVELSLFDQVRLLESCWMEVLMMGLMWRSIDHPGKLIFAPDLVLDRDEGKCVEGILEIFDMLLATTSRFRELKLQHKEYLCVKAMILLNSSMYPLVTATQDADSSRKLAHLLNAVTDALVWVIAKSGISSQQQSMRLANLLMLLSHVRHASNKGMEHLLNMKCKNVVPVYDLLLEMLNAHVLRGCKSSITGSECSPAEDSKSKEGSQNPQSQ

[16] = target: MyD88 homodimerization (UniProt P0AES6+Q99836); assay: Co-immunoprecipitation with MyD88-GyrB in RAW264.7 cells; type: cell-based, mouse; conditions: co-IP
[17] = target: MyD88 signaling complex (UniProt P0AES6+Q99836); type: cell-based, mouse; conditions: 10 μM MPP, 1 μM CpG-DNA, RAW264.7
Outline: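 RAW264.7 cells stably expressing FLAG-MyD88-GyrB were SILAC-labelled (light/medium/heavy) in Arg/Lys-free RPMI with 10% dialysed FBS. Heavy cells got 10 μM test compound for 20 min; medium and heavy were then stimulated with 1 μM CpG-DNA for 60 min. […] Quantitative MS gave fold-change versus unstimulated cells, with unique peptides counted.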

[18] = system: R848-induced PBMC; conditions: read-out: IC50 on R848-induced PBMC; cited from earlier work
[19] = system: IL-1β-induced NF-κB activity; conditions: read-out: IC50 for IL-1β-induced NF-κB activity; cited from earlier work

**Q.** For Cc1c(-c2ccc(O)cc2)nn(-c2ccc(O)cc2)c1-c1ccc(OCCN2CCCCC2)cc1 [MPP, methyl-piperidino-pyrazole], which “inhibition of TIRAP-mediated NF-κB activity” value [1] is on record?
**A.** Its value is “low μM concentrations”.

**Q.** And the “TNFα release, CpG-DNA (TLR9)” value [2]?
**A.** The value was “interfered with TNFα release”.

**Q.** And the “block of IκBα degradation and MAPK phosphorylation after CpG-DNA” value [3]?
**A.** The value was “almost completely”.

**Q.** And the “block of NF-κB- and MAPK-pathway activation downstream of R848” value [4]?
**A.** The value was “not completely”.

**Q.** What about the “inhibition of MyD88-mediated NF-κB activity” value [5] of the same molecule?
**A.** The value was “low μM concentrations”.

**Q.** What about the EC50 [6] of the same molecule?
**A.** Its EC50 is 13.2 ± 2.4 µM.

**Q.** And the “TNFα release, Resiquimod (R848; TLR7)” value [7]?
**A.** The value was “interfered with TNFα release”.

**Q.** And the “TNFα release induced by Curdlan” value [8]?
**A.** The value was “did not reduce TNFα release”.

**Q.** And the “interaction of the TIR-domain with full length MyD88” value [9]?
**A.** The value was “strongly reduced”.

**Q.** And the “RBA ERα” value [10]?
**A.** Its value is 12 ± 2.

**Q.** What about the “interaction of the DD-domain with full length MyD88” value [11] of the same molecule?
**A.** The value was “but not the DD-domain”.

**Q.** And the “TNFα release, LPS (TLR4)” value [12]?
**A.** The value was “interfered with TNFα release”.

**Q.** And the Curdlan-induced cell activation [13]?
**A.** Its Curdlan-induced cell activation is “remained largely unaffected”.

**Q.** What about the “TNFα release, Pam3Cys (TLR2)” value [14] of the same molecule?
**A.** The value was “interfered with TNFα release”.

**Q.** And the “RBA ERβ” value [15]?
**A.** The value was 0.05 ± 0.01.

**Q.** And the “recruitment of endogenous MyD88 and IRAK4 to GyrB-MyD88” value [16]?
**A.** Its value is “inhibited recruitment of endogenous MyD88 and IRAK4”.

**Q.** What about the “recruitment of activation-dependent MyD88-interacting proteins, including IRAK4” value [17] of the same molecule?
**A.** The value was “almost completely blocked recruitment”.

**Q.** For CC[C@@H]1[C@H](F)C(=O)N[C@@H]1COc1nccc2cc(C(N)=O)c(OC)cc12 [Pf-06650833, 1-{[(2S,3S,4S)-3-Ethyl-4-fluoro-5-oxopyrrolidin-2-yl]methoxy}−7-methoxyisoquinoline-6-carboxamide], which IC50 [18] is on record?
**A.** The IC50 was 0.0024 µM.

**Q.** Which IC50 [19] does the source give for NC(=O)[C@H]1CCS[C@@H]2C[C@]3(CCCN3C(=O)Cc3ccc(NC(=O)COc4ccc(Cl)cc4Cl)cc3)C(=O)N12 [ST2825] here?
**A.** The IC50 was > 10 µM.
